Test results as given in ChEMBL document CHEMBL1165950, “Design and synthesis of new potent anticancer pyrazoles with high FLT3 kinase inhibitory selectivity” (Bioorg Med Chem, 2010).

Columns and labels:
Assay type in all cases: functional
[1] = test system: BT-549; test: Cytotoxicity against human BT549 cells assessed as cell growth at 0.001 uM after 48 hrs by sulforhodamine B assay; settings: BT-549, 48 h, read-out: Activity
How it was run: (§1)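 NCI-60 five-dose screen. Cells were grown in RPMI 1640 with 5% FBS and 2 mM L-glutamine, plated at 5000–40,000 cells/well and preincubated for 24 h. Time-zero plates were TCA-fixed. DMSO-solubilized drug was added at five concentrations (10-fold or ½-log serial dilutions) for 48 h at 37 °C, 5% CO2. Cells were TCA-fixed, stained with 0.4% SRB and read at 515 nm. Percent growth used time-zero, control and test absorbances.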

[2] = test system: HT-29; test: Growth inhibition of human HT-29 cells after 48 hrs by sulforhodamine B assay; settings: HT-29, 48 h; for CC50: read-out: LC50 (the source's name)
How it was run: (§2)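 NCI 60-cell screen, five-dose mode. Cells grown in RPMI 1640 with 5% FBS and 2 mM L-glutamine and plated at 5000-40,000 cells/well according to doubling time. After 24 h preincubation, a Tz plate was TCA-fixed. Five concentrations (10-fold or 1/2 log dilutions) were applied for 48 h at 37 °C. SRB staining read at 515 nm. IC50 taken from [(Ti-Tz)/(C-Tz)]×100 = 50.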

[3] = test system: HCT-15; test: Cytotoxicity against human HCT15 cells assessed as cell growth at 10 uM; settings: read-out: Activity
How it was run: (§3)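 Single-dose NCI-60 screen at 10 µM. Cells were grown in RPMI 1640 with 5% FBS and 2 mM L-glutamine, then treated for 48 h at 37 °C. Protein was measured by SRB staining with absorbance at 515 nm. Percentage growth was recorded, and inhibition percentage was calculated as 100 minus growth percentage.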

[4] = test system: SNB-19; test: Cytotoxicity against human SNB19 cells assessed as cell growth at 10 uM after 48 hrs by sulforhodamine B assay; settings: SNB-19, 48 h, read-out: Activity
[5] = test system: UACC-257; test: Cytotoxicity against human UACC257 cells assessed as cell growth at 10 uM after 48 hrs by sulforhodamine B assay; settings: UACC-257, 48 h, read-out: Activity
[6] = test system: HT-29; test: Cytotoxicity against human HT-29 cells assessed as cell growth at 0.01 uM after 48 hrs by sulforhodamine B assay; settings: HT-29, 48 h, read-out: Activity
[7] = test system: IGROV-1; test: Cytotoxicity against human IGROV1 cells assessed as cell growth at 100 nM after 48 hrs by sulforhodamine B assay; settings: IGROV-1, 48 h, read-out: Activity
[8] = test system: CAKI-1; test: Growth inhibition of human Caki1 cells after 48 hrs by sulforhodamine B assay; settings: CAKI-1, 48 h; for CC50: read-out: LC50 (the source's name)
How it was run: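 NCI five-dose SRB assay in RPMI 1640 with 5% FBS and 2 mM L-glutamine. Cells were preincubated 24 h, then exposed 48 h at 37 °C to five concentrations (10-fold or half-log serial dilutions from DMSO stocks). TCA fixation, SRB staining, and absorbance at 515 nm followed. IC50 was taken where [(Ti−Tz)/(C−Tz)]×100 = 50, with Tz as time-zero cell density.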

[9] = test system: CAKI-1; test: Cytotoxicity against human Caki1 cells assessed as cell growth at 10 uM after 48 hrs by sulforhodamine B assay; settings: CAKI-1, 48 h, read-out: Activity
[10] = test system: 786-0; test: Cytotoxicity against human 786-0 cells assessed as cell growth at 100 nM after 48 hrs by sulforhodamine B assay; settings: 786-0, 48 h, read-out: Activity; how it was run: as §1
[11] = test system: M14; test: Cytotoxicity against human M14 cells assessed as cell growth at 0.01 uM after 48 hrs by sulforhodamine B assay; settings: M14, 48 h, read-out: Activity
[12] = test system: SK-OV-3; test: Cytotoxicity against human SKOV3 cells assessed as cell growth at 0.001 uM after 48 hrs by sulforhodamine B assay; settings: SK-OV-3, 48 h, read-out: Activity
[13] = test system: MDA-MB-231; test: Cytotoxicity against human MDA-MB-231 cells assessed as cell growth at 0.01 uM after 48 hrs by sulforhodamine B assay; settings: MDA-MB-231, 48 h, read-out: Activity
[14] = test system: OVCAR-4; test: Cytotoxicity against human OVCAR4 cells assessed as cell growth at 0.001 uM after 48 hrs by sulforhodamine B assay; settings: OVCAR-4, 48 h, read-out: Activity
[15] = test system: T47D; test: Growth inhibition of human T47D cells after 48 hrs by sulforhodamine B assay; how it was run: as §2
[16] = test system: MDA-MB-231; test: Cytotoxicity against human MDA-MB-231 cells assessed as cell growth at 100 nM after 48 hrs by sulforhodamine B assay; settings: MDA-MB-231, 48 h, read-out: Activity
[17] = test system: NCI-H522; test: Cytotoxicity against human NCI-H522 cells assessed as cell growth at 1 uM after 48 hrs by sulforhodamine B assay; settings: NCI-H522, 48 h, read-out: Activity
[18] = test system: SF-268; test: Growth inhibition of human SF268 cells after 48 hrs by sulforhodamine B assay; settings: SF-268, 48 h; for CC50: read-out: LC50 (the source's name); how it was run: as §2
[19] = test system: ACHN; test: Cytotoxicity against human ACHN cells assessed as cell growth at 10 uM; settings: read-out: Activity; how it was run: as §3
[20] = test system: MDA-MB-435; test: Cytotoxicity against human MDA-MB-435 cells assessed as cell growth at 100 nM after 48 hrs by sulforhodamine B assay; settings: MDA-MB-435, 48 h, read-out: Activity
[21] = test system: T47D; test: Cytotoxicity against human T47D cells assessed as cell growth at 1 uM after 48 hrs by sulforhodamine B assay; settings: read-out: Activity
[22] = test system: DU-145; test: Cytotoxicity against human DU145 cells assessed as cell growth at 0.001 uM after 48 hrs by sulforhodamine B assay; settings: DU-145, 48 h, read-out: Activity
[23] = test system: CCRF-CEM; test: Cytotoxicity against human CCRF-CEM cells assessed as cell growth at 10 uM after 48 hrs by sulforhodamine B assay; settings: read-out: Activity; how it was run: as §1
[24] = test system: KM12; test: Cytotoxicity against human KM12 cells assessed as cell growth at 0.001 uM after 48 hrs by sulforhodamine B assay; settings: KM12, 48 h, read-out: Activity
[25] = test system: KM12; test: Cytotoxicity against human KM12 cells assessed as cell growth at 0.01 uM after 48 hrs by sulforhodamine B assay; settings: KM12, 48 h, read-out: Activity
[26] = test system: MDA-MB-231; test: Cytotoxicity against human MDA-MB-231 cells assessed as cell growth at 0.001 uM after 48 hrs by sulforhodamine B assay; settings: MDA-MB-231, 48 h, read-out: Activity
[27] = test system: MDA-MB-468; test: Cytotoxicity against human MDA-MB-468 cells assessed as cell growth at 10 uM after 48 hrs by sulforhodamine B assay; settings: MDA-MB-468, 48 h, read-out: Activity
[28] = test system: UACC-62; test: Cytotoxicity against human UACC62 cells assessed as cell growth at 100 nM after 48 hrs by sulforhodamine B assay; settings: UACC-62, 48 h, read-out: Activity
[29] = test system: SF-295; test: Cytotoxicity against human SF295 cells assessed as cell growth at 0.001 uM after 48 hrs by sulforhodamine B assay; settings: SF-295, 48 h, read-out: Activity
[30] = test system: LOX IMVI; test: Cytotoxicity against human LOXIMVI cells assessed as cell growth at 10 uM after 48 hrs by sulforhodamine B assay; settings: read-out: Activity

Row | SMILES | growth at 0.001 µM [1] | GI50 [2] | TGI [2] | growth at 10 µM [3] | growth at 10 µM [4] | growth at 10 µM [5] | growth at 0.01 µM [6] | growth at 0.1 µM [7] | GI50 [8] | TGI [8] | CC50 [8] | growth at 10 µM [9] | growth at 0.1 µM [10] | growth at 0.01 µM [11] | growth at 0.001 µM [12] | growth at 0.01 µM [13] | growth at 0.001 µM [14] | GI50 [15] | LC50 [15] | TGI [15] | also measured
1 | Cc1cc(O)cc(-c2nn(CC#N)cc2-c2ccnc(-c3ccc(N(C)C)cc3)c2)c1 | 96% | 4.65 µM | 20.8 µM | 22.9% | -15% | -25% | 96% | 87% | 2.89 µM | 16.4 µM | > 100 µM | -31% | 91% | 92% | 92% | 98% | 104% | 2.59 µM | > 100 µM | 12.4 µM | CC50 [2]: 93.9 µM; growth at 0.1 µM [16]: 84%; growth at 1 µM [17]: -13%; GI50 [18]: 3.55 µM; TGI [18]: 16.9 µM; CC50 [18]: 77.9 µM; growth at 10 µM [19]: 31.2%; growth at 0.1 µM [20]: 51%; growth at 1 µM [21]: 5%; growth at 0.001 µM [22]: 103%; growth at 10 µM [23]: 7%; growth at 0.001 µM [24]: 91%; growth at 0.01 µM [25]: 76%; growth at 0.001 µM [26]: 99%; growth at 10 µM [27]: -61%; growth at 0.1 µM [28]: 87%; growth at 0.001 µM [29]: 93%; growth at 10 µM [30]: -87%
2 | COc1cc(C)cc(-c2c(-c3ccnc(-c4ccc(C(C)=O)cc4)c3)cnn2CC#N)c1 | 96% | 3.21 µM | > 100 µM | 53.3% | 66% | 36% | 96% | 83% | 4.24 µM | > 100 µM | > 100 µM | 25% | 88% | 86% | 86% | 95% | 102% | 2.42 µM | > 100 µM | 8.02 µM | CC50 [2]: > 100 µM; growth at 0.1 µM [16]: 86%; growth at 1 µM [17]: -14%; GI50 [18]: 3.14 µM; TGI [18]: > 100 µM; CC50 [18]: > 100 µM; growth at 10 µM [19]: 70%; growth at 0.1 µM [20]: 63%; growth at 1 µM [21]: -9%; growth at 0.001 µM [22]: 109%; growth at 10 µM [23]: 14%; growth at 0.001 µM [24]: 100%; growth at 0.01 µM [25]: 97%; growth at 0.001 µM [26]: 99%; growth at 10 µM [27]: -55%; growth at 0.1 µM [28]: 89%; growth at 0.001 µM [29]: 98%; growth at 10 µM [30]: 21%
3 | COc1cc(C)cc(-c2c(-c3ccnc(-c4ccc(N(C)C)cc4)c3)cnn2CC#N)c1 | 93% | 0.0377 µM | 0.211 µM | 8.33% | 35% | 18% | 26% | 2% | 0.0369 µM | 0.0893 µM | > 100 µM | -25% | 6% | -19% | 102% | 88% | 92% | 0.056 µM | > 100 µM | > 100 µM | growth at 0.1 µM [16]: -5%; growth at 1 µM [17]: -53%; GI50 [18]: 0.302 µM; TGI [18]: > 100 µM; CC50 [18]: > 100 µM; growth at 10 µM [19]: 22.1%; growth at 0.1 µM [20]: -43%; growth at 1 µM [21]: 19%; growth at 0.001 µM [22]: 102%; growth at 10 µM [23]: 8%; growth at 0.001 µM [24]: 95%; growth at 0.01 µM [25]: 20%; growth at 0.001 µM [26]: 101%; growth at 10 µM [27]: -59%; growth at 0.1 µM [28]: 37%; growth at 0.001 µM [29]: 83%; growth at 10 µM [30]: 10%
